Our source for the cytotoxicity values is ChEMBL document CHEMBL4513216, “Probing the Open Global Health Chemical Diversity Library for Multistage-Active Starting Points for Next-Generation Antimalarials” (ACS Infect Dis, 2020).

This series in a line: Toxicity liver stage against HepG2, at 10uM. Also noted: test concentration 10 uM, cell line HepG2-A16-CD81EGFP. In kind it is cell-based. The settings on record: human, HepG2-A16-CD81EGFP cells; read-out: INHIBITION
Put shortly: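 Uninfected HepG2-A16-CD81EGFP cells, 3 × 10^3 per well, 1536-well, plated on prespotted compound at 10 μM final, parasite-free screening media added to match infected plates; puromycin 10 μM positive, DMSO 0.5% negative; run in parallel with 48 h PbLuc assay at 37 °C, 5% CO2; viability by CellTiter-Glo luminescence, normalized to controls.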
Take `CC(C)=CCCC1(C)C=Cc2c(cc(C)n(CC(=O)O)c2=O)O1` (stereo not given): the cytotoxicity at 10 µM is -2.72%. The result for `Cn1cc(CN2CC[C@H]3C[C@H](c4nc(C5CC5)cs4)O[C@@H]3C2)cn1` reads -6.78%. As to `c1coc(CN2CCCC3(COCCN(Cc4c[nH]nn4)C3)C2)c1` (stereo not given), the cytotoxicity at 10 µM is -12.2%.

As to `COc1ccccc1CN1C[C@@H]2CN(C(C)=O)CCO[C@@H]2C1`, the cytotoxicity at 10 µM was -102%. The same measure for `CCc1nn(C)c2[nH]nc(NC(=O)c3cccnc3OC)c12`: -8.98%; for `COc1ccc(CNCC2(COc3cccnc3)C[C@@H](O)[C@@H](O)C2)cc1` (stereo not given in full): -57%; for `O=C(c1cc[nH]n1)N1CCc2ncnc(NCc3ccccn3)c2CC1`: -10.5%. The same measure for `CN(CCc1ccccc1)Cc1c(C2CCNCC2)[nH]c2ncccc12`: 55.5%. As to `CCCOC1CCCN(c2nc(CC)nc3c2cnn3C)C1` (stereo not given), the cytotoxicity at 10 µM is -3.29%. The same measure for `Cc1ccccc1NC(=O)NCCn1nc(C(F)(F)F)n(C)c1=O`: -1.68%; for `CN1CCCCC1c1cncc(N2CCC(O)CC2)n1` (stereo not given): 2.54%.

`c1ccc(COC2CCN(c3cncc(-n4cccn4)n3)CC2)cc1`: the cytotoxicity at 10 µM is -9.18%. The result for `COc1ccc(-c2n[nH]cc2CN(C)Cc2ccoc2)c(F)c1` reads -0.174%; that for `Cc1csc(N2CCCN(Cc3noc(C)n3)CC2)n1`, -4.26%. The result for `Cc1ncn(-c2cc(N3CCN(S(C)(=O)=O)CC3)ncn2)c1C` reads 6.23%. The result for `CS(=O)(=O)N1C[C@H](NC(=O)c2ccno2)[C@@H]2OCCC[C@@H]21` reads -112%; that for `CC(C)Nc1nc2c(c(NC3CC3)n1)CCN(Cc1nccn1C)CC2`, 0.325%. Consider `CCCc1n[nH]c(C2CN(C(=O)c3cc(C4CC4)on3)CCO2)n1` (stereo not given), for which the cytotoxicity at 10 µM stood at 0.471%. The result for `COC(=O)c1cccn1C1CCN(CCN2C(=O)CCC2=O)CC1` reads 0.207%; that for `Cc1ccc(C(CNC(=O)c2cc(=O)c3ccccc3[nH]2)N(C)C)cc1` (stereo not given), -14.6%. The result for `COc1cccc(-c2noc(C3CCN(CC(N)=O)C3)n2)c1` (stereo not given) reads -11.3%; that for `Cc1oc(-c2ccco2)nc1CNC1CCCN(c2cccnn2)C1` (stereo not given), -2.87%.

Take `CCc1ccc(OCCN(C)C(=O)c2ccncc2Cl)cc1`: the cytotoxicity at 10 µM is -2.91%. Take `O=C(NCCc1cccs1)[C@]12COC[C@H]1CN(Cc1ccncc1)C2`: the cytotoxicity at 10 µM is -114%. Regarding `Cc1nnc2n1CCN(CCOc1ccc(C(C)(C)C)cc1)C2`, the cytotoxicity at 10 µM was -17.1%. The same measure for `Cc1cc(OCC(=O)NC(C)c2ccc(N3CCOCC3)cc2)no1` (stereo not given): -12.9%; for `CC1(C)CC1(C(=O)N1CC(c2cccnc2)C1)c1ccc(F)cc1` (stereo not given): -9.41%. The result for `Cc1nc(CNC(=O)N2CCN(c3ccc(Cl)cn3)CC2)no1` reads -13.1%. The same measure for `O=C(CC1CCCO1)NS(=O)(=O)Cc1cc(-c2ccccc2)no1` (stereo not given): 9.95%. For the compound `CCCN1C[C@@H]2CC[C@H]1CN(C(=O)Cc1c(C)[nH]c(CC)nc1=O)C2`, the cytotoxicity at 10 µM is -0.529%. The result for `Cc1nonc1OCCNC(=O)COc1ccc(F)cc1F` reads -1.17%. The same measure for `Cc1ccc(F)c(C(=O)N2CCN(S(C)(=O)=O)[C@@H](C)C2)c1`: -10.3%; for `CCOc1ccc(C(=O)N(CCOC)Cc2c(C)nn(CC)c2C)o1`: -2.99%.

For the compound `O=C1CCC(C(=O)N2CCOC(Cc3ccccc3Cl)C2)=NN1` (stereo not given), the cytotoxicity at 10 µM was -0.108%.

Turning to `Cc1cnccc1-c1cc(NCCO)nc2[nH]ccc12`, the cytotoxicity at 10 µM turned out to be 13.8%. With `COc1ccc(CNCC2CCN(CCO)CC2)cc1F`, the cytotoxicity at 10 µM was -3.71%. The result for `O=C(NC[C@]12COC[C@H]1CN(Cc1cccs1)C2)c1ccsc1` reads -0.629%. The same measure for `N#Cc1cccnc1N1CCC2(CCCN(C3CCOCC3)C2=O)C1` (stereo not given): -9.21%.

As to `COc1cccc(CNCc2cccc(Cl)c2)c1O`, the cytotoxicity at 10 µM is 1.29%. As for `Cc1nc(C2CCCN2Cc2cc(=O)n(C)c(=O)n2C)no1` (stereo not given), the cytotoxicity at 10 µM is -0.222%.

In the case of `c1ccc2c(c1)ccn2CCCNC1CCOC2(CCOCC2)C1` (stereo not given), the cytotoxicity at 10 µM is -7.04%. The same measure for `O=C(c1ncn2c1CNS(=O)(=O)c1ccccc1-2)N1CCOCC1`: 8.28%; for `c1cncc(CN2CCc3ncnc(C4CC4)c3CC2)c1`: -129%; for `CC(=O)N1CCCC1C(=O)NCCOc1cc(C)cc(C)c1` (stereo not given): -10.5%.

As to `Cn1cc(C(=O)N2CCCCC2CCc2ccc(O)cc2)cn1` (stereo not given), the cytotoxicity at 10 µM is -2.3%. The same measure for `O=C(c1ccco1)N1C[C@H]2CCCN(Cc3ccncc3)[C@H]2C1`: 0.361%; for `Cc1cc(C)n(-c2ccc(C(=O)NCc3cncn3CC(C)C)cc2)n1`: -4.04%. The result for `O=C(c1cccc2c1OCCO2)N1CCCC(n2ccnc2)C1` (stereo not given) reads -6.92%; that for `O=C(Nc1cccs1)NC(CCCO)c1ccccc1` (stereo not given), 9.18%; that for `O=C(C1CC=CC1)N1CCCn2nnc(CNc3ncccn3)c2C1`, 6.97%.

As to `Cn1cncc1-c1nnc([C@H]2CCN(Cc3cccnc3)C2)o1`, the cytotoxicity at 10 µM was -4.39%. The result for `Cn1ncc2c(N[C@@H]3CS(=O)(=O)C[C@H]3O)nc(C(C)(C)C)nc21` reads -1.32%; that for `COCCC1(CO)CCCN(C(=O)c2cccnc2O)C1` (stereo not given), -50.7%; that for `CCNc1ncc(C(=O)NC2CCSC2)cn1` (stereo not given), -8.85%. With `CN(Cc1n[nH]c(=O)n1Cc1ccco1)S(C)(=O)=O`, the cytotoxicity at 10 µM is -1.25%. The result for `COCC(=O)NC1CC2(CCN(CCF)CC2)Oc2ccccc21` (stereo not given) reads -0.864%; that for `CC(C)n1cnc(C2CN(C)c3ccc(C(=O)NCC4CC4)cc32)n1` (stereo not given), -2.19%.

Turning to `Cc1ncnc(NC(CC(C)(C)C)c2cccnc2)c1C` (stereo not given), the cytotoxicity at 10 µM turned out to be 1.65%. Take `COc1ccc(Cc2ncc3c(n2)CN(C(=O)CO)C3)cc1`: the cytotoxicity at 10 µM was 0.624%. The result for `COc1c(NC(=O)N(C)CCOc2ccc(F)cc2)c(C)nn1C` reads 1.4%; that for `CC(C)c1noc(CCNC(=O)NCC2Cc3ccccc3O2)n1` (stereo not given), 7.4%. Consider `COCc1ccccc1C(=O)NS(=O)(=O)c1ccc2c(c1)CCC(=O)N2`, for which the cytotoxicity at 10 µM is -1.74%.

`CCC(C(=O)N1CCCN(CCN(C)C)CC1)N1CCCC1=O` (stereo not given): the cytotoxicity at 10 µM is 4.38%.

Regarding `COC(=O)c1ccoc1CN(C)Cc1ccccc1`, the cytotoxicity at 10 µM was determined as 3.3%. The same measure for `COc1ccccc1NC(=O)CC(C)NCCc1sc(C)nc1C` (stereo not given): 4.82%. The same measure for `CSc1ncccc1C(=O)N1CCC2(CC1)c1nc[nH]c1CCN2C`: 52.6%; for `COc1cccc(OCC2CCCN(Cc3ncc[nH]3)C2)c1` (stereo not given): 4.97%; for `Fc1cccnc1Oc1cc(F)c(CN2CCCC2)c(F)c1`: -7.32%. The result for `O=C(NC1CCC1)C1=NOC2(CCN(Cc3ccco3)C2)C1` (stereo not given) reads -80.6%; that for `Cc1cc(CN2CCN(C(=O)NC(C)c3cccnc3)CC2)on1` (stereo not given), -7.93%. Take `O[C@@H]1CC(CNCc2ccccn2)(COc2cccnc2)C[C@@H]1O` (stereo not given in full): the cytotoxicity at 10 µM is -10.3%. `O=C(c1n[nH]c2ccccc12)N1CCCC1c1noc(C2CC2)n1` (stereo not given): the cytotoxicity at 10 µM is -10.8%. The same measure for `O=C(CN1CCN(CC(O)C2CC2)CC1)NCc1ccccc1` (stereo not given): 6.03%.

As for `CN1[C@@H](C(=O)NCC2CC2)C[C@@H]2CN(c3ncccn3)C[C@@H]21`, the cytotoxicity at 10 µM is 9.85%. The same measure for `Cc1ccc(CN(Cc2ccncc2)C2CC(C)(C)NC(C)(C)C2)o1`: -12.3%; for `CN(C)C(=O)c1ccc(OC2CCOCC2)cc1`: -2%. The same measure for `Cc1ccccc1C(=O)NC[C@@H]1CCN(C(=O)C2(O)CCCC2)C[C@H]1O`: -38.7%. The result for `CN(C)c1nc(N)nc(CN2CCCC(c3ccccc3)CC2)n1` (stereo not given) reads 5.47%; that for `COc1cccc(OC)c1C(C(=O)O)N(C)Cc1c(C)n[nH]c1C` (stereo not given), 2.14%; that for `CNC(=O)C1Cn2ccnc2C2(CCN(C(=O)c3ccccn3)CC2)O1` (stereo not given), -144%. Consider `COCCCNC(=O)CN1CCC(c2ccccc2)C1` (stereo not given), for which the cytotoxicity at 10 µM amounted to 20.3%.

Regarding `CCN(CC)C(=O)C1CCC(=O)N(CCc2cccc(F)c2)C1` (stereo not given), the cytotoxicity at 10 µM is -4.92%. The result for `CC(=O)N1N=C(c2ccccc2)OC1C(=O)NCCc1ccc(O)cc1` (stereo not given) reads -4%; that for `COc1ccc2[nH]c3c(N(C)CC4OCCO4)ncnc3c2c1`, 36%; that for `CN(C)CC1CN(Cc2nc(-c3cccnc3)no2)CCO1` (stereo not given), -2.03%. The result for `Cc1noc(C)c1CN(Cc1ccccc1)C(C)C` reads -9.74%. The same measure for `COCc1cnc2n1CCN(C(=O)c1ccc3ccccc3n1)C2C` (stereo not given): -112%; for `CC(Cn1cccn1)NCc1nc(-c2ccccn2)no1` (stereo not given): -5.17%; for `CNc1ncc(CN(C)C(=O)[C@@]23CNC[C@@H]2CN(C(=O)C2CC2)C3)cn1`: 4.67%.

For `O=C(O)C1CN(c2cncc(Cc3ccccc3F)n2)C1`, the cytotoxicity at 10 µM came to 5.7%. The same measure for `Cc1cc(C)c(CNc2ncnc3c2cnn3C)c(=O)[nH]1`: 8.63%. The result for `Cc1nc(CNC(=O)c2cc(COc3cccc(F)c3)[nH]n2)n[nH]1` reads -2.52%; that for `O=C(c1ccn[nH]1)N1CCCC(n2cncn2)C1` (stereo not given), 1.56%. Take `CCC[C@@H]1CN(C(=O)c2ccccc2C(C)=O)C[C@H]1N(C)C`: the cytotoxicity at 10 µM is -0.254%. On to `CN(C)C(=O)COC[C@@]12CCC[C@@H]1CN(C1CCCC1)C2`, for which the cytotoxicity at 10 µM is -13.2%.
